VIM-2 inh: VIM-2 metallo-beta-lactamase inhibitors, primary screen, biochemical, epi-absorbance readout, Pseudomonas aeruginosa enzyme | 0.89% of 290,000 active | AID 1527, 2009 | inhibition, % at 5.6 µM | purified VIM-2, nitrocefin hydrolysis, epi-absorbance fluorescence;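 active = inhibition above the mean of all tested compounds plus 3 SD, cutoff set per screening run, cut at about 7.5% in these data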;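 also: red hydrolysis product quenches plate fluorescence so inhibitors raise well fluorescence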
PfM18AAP inh: PfM18AAP inhibitors, malaria aminopeptidase, primary screen, biochemical, QFRET, recombinant enzyme; inhibition, % at 7.35 µM; H-Glu-NHMec fluorogenic cleavage; M18 aspartyl aminopeptidase (Plasmodium falciparum 3D7); 1.2% of 290,000 active; AID 1822, 2009;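 active = inhibition above the campaign mean inhibition over all tested compounds plus 3 SD, cut at about 28% in these data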
sPLA2-III inh: human group III sPLA2 inhibitors, primary screen, biochemical, QFRET, BODIPY PC-A2 liposome substrate; QFRET BODIPY PC-A2 liposome hydrolysis, fluorescence; inhibition, % at 12.2 µM; 0.56% of 370,000 active; AID 743126, 2013;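 active = inhibition above mean plus 3 SD of compounds lying within the high and low control bounds, cut at about 19% in these data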
Target sequence (Q9NZ20 whole entry, looked up): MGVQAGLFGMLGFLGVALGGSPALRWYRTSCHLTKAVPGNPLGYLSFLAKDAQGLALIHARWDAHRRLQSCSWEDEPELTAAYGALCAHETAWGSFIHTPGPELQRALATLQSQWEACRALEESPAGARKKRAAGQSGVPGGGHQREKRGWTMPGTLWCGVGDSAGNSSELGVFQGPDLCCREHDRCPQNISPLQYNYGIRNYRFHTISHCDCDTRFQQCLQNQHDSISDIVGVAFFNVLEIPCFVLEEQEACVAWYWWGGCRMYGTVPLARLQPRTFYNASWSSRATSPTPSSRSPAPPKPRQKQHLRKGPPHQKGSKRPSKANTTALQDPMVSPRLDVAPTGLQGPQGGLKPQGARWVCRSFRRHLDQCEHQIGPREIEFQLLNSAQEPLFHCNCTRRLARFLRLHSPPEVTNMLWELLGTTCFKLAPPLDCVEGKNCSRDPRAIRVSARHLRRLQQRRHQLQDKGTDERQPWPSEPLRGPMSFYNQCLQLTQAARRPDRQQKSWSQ
IMP-1 inh: IMP-1 metallo-beta-lactamase inhibitors, primary screen, biochemical, epi-absorbance readout, Pseudomonas aeruginosa enzyme | 0.45% of 290,000 active | purified IMP-1, nitrocefin hydrolysis, epi-absorbance fluorescence | inhibition, % at 5.6 µM | AID 1556, 2009 | metallo-beta-lactamase IMP-1 (Pseudomonas aeruginosa);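 active = inhibition above the mean plus 3 SD of all compounds in the same screening run, cut at about 4.5% in these data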
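System – purified recombinant IMP-1 beta-lactamase · Input – IMP-1 dispensed at 0.2 nM · Timing – 15 min preincubation plus 25 min reaction at 25 °C · Signal – Epi-absorbance fluorescence, 480 nm excitation, 530 nm emission · Measure – percent IMP-1 inhibition derived from blank-referenced optical density · Controls – Enzyme-plus-DMSO low control, enzyme-free DMSO high control · Replication – singlicate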
A number is an active result; . = inactive; / = no result shown. Sampled rows, rich in hits. Any-hit rate of the full collection: about 2.4%.

SMILES	VIM-2 inh	PfM18AAP inh	sPLA2-III inh	IMP-1 inh
CCOC(=O)[C@@]12CCCC=C1N(CCc1ccc(Cl)cc1)C(=O)[C@H]2CC(=O)NCc1cccc(C(F)(F)F)c1	/	/	.	/
C[C@@H]1NS(=O)(=O)c2cccc(Cl)c2O[C@@H]1c1ccccc1	/	/	.	/
O=C(OCC(=O)N1CCN(C(=O)c2ccco2)CC1)c1cc(-c2ccccc2)nc2ccccc12	11	.	.	.
Cc1ccc(NC(=O)c2ccc(=O)[nH]n2)cc1S(=O)(=O)Nc1ccc(SC(F)F)cc1	/	/	.	/
COc1ccc2c(c1)c(=O)oc1cc3oc(C)c(C)c3cc12	.	.	/	.
COc1cccc(CNC(=O)[C@H]2CCCN2C(=O)[C@H]2CCCN2)c1	/	/	.	/
COc1ccc2c(c1)Cc1sc(NC(C)=O)nc1-2	.	.	.	11
O=C(O)C(Cc1ccccc1)N1C(=O)c2cccc3cccc(c23)C1=O (stereo not given)	9.4	.	.	.
CC(C)Oc1ccc(Cc2cnc(=S)[nH]c2N)cc1	.	31	.	.
CCn1cc(C(=O)Nc2ncccc2O)c(=O)c2cc(F)c(N3CCN(C(=O)c4ccco4)CC3)cc21	.	.	.	8.0
COCCCN1C(=O)C(CC(=O)NCc2cccs2)CC(C(=O)N2CCCCCC2)=C1C (stereo not given)	/	/	.	/
O=S(=O)(N[C@@H]1CCCC[C@H]1N1CCOCC1)c1ccc(Cl)cc1	/	/	.	/
CCN(CC)CCCNC(=O)c1cn(CC)c2cc(N3CCN(C(=O)c4ccco4)CC3)c(F)cc2c1=O	12	.	.	.
Cc1n[nH]c(=S)n1Cc1ccccc1	11	.	.	.
COc1ccc(OC)c(/C=C2\SC(=S)N(NS(=O)(=O)c3ccccc3)C2=O)c1	.	.	.	.
CSCCC(c1nc2ccccc2[nH]1)n1c(/C=C/c2ccc(Cl)cc2)nc2ccccc21 (stereo not given)	/	/	.	/
CCN(CC)CCCNC(=O)c1ccc2c(Cl)c3c(nc2c1)CCCC3	9.3	.	.	.
Cc1ccc(S(=O)(=O)N(C)C)cc1NC(=O)C1CCCC1	.	.	.	.
CC(C)c1ccc(S(=O)(=O)/N=C2/C=C(Sc3ncn[nH]3)C(=O)c3ccccc32)cc1	.	30.6	/	.
COc1cc(C2c3sc(=O)[nH]c3SC3C(=O)N(c4ccc(Br)cc4)C(=O)C32)ccc1O (stereo not given)	.	28	.	.
CCn1c(N2CCC(C)CC2)nc2c1c(=O)n(C)c(=O)n2C	.	.	25.6	.
Cc1cc(S(=O)(=O)N2CCCC(N(C)CCc3ccccn3)C2)c(C)cc1Cl (stereo not given)	.	.	.	.
Cc1c(Cl)sn(-c2ccc(Cl)cc2)c1=O	.	57.5	.	.
CC(C)(C)c1cc(CCC(=O)NNC(=S)NC(=O)c2ccccc2)cc(C(C)(C)C)c1O	.	28.7	/	.
CCOC(=O)c1cc(-c2ccncc2)nc2c1c(C)nn2C	8.2	.	.	.
SMILES	VIM-2 inh	PfM18AAP inh	sPLA2-III inh	IMP-1 inh
NC(N)=N/N=C(\N=Nc1ccccc1)c1cccc2cccnc12	/	/	.	/
Fc1ccc(-n2c(-c3ccc4ccccc4n3)n[nH]c2=S)cc1Cl	.	.	.	.
CC(C)N1CC(O)=C(c2nc3ccccc3[nH]2)C1=N	.	.	.	.
Cc1cc([N+](=O)[O-])c2c(c1C)C1C=CCC1C(c1ccccn1)N2 (stereo not given)	.	.	/	5.9
COc1ccc(NC(=S)NCCCN2CCCC2)cc1Cl	.	.	.	.
Cc1nc2cc3nc(C)sc3cc2s1	.	29	.	.
COc1cc(/C=C/CN2CCC(C(=O)NC(c3ccc(F)cc3)c3ccc4ccccc4n3)CC2)ccc1OC(C)=O (stereo not given)	/	/	.	/
CCCCN(CCCC)C(=O)c1sc2nc(N3CCOCC3)c3c(c2c1N)CCCC3	.	32	.	.
CCN(CC)CCN(C(=O)C1=COCCO1)c1nc2c(OC)ccc(OC)c2s1	8.9	.	.	.
O=C(COc1ccc2c(-c3ccccc3)cc(=O)oc2c1)NCCCn1ccnc1	.	.	.	.
Cc1ccc(S(=O)(=O)NC(=O)c2ccc(-c3ccc(C)c4ccccc34)o2)cc1	.	.	.	4.7
Cc1ccc(S(=O)(=O)Nc2nc(C)cc(NCCN)n2)cc1	.	.	.	.
CSc1nc2sc3c(c2c(=O)n1C)CCC3	7.7	.	.	.
COC(=O)Cc1ccc(NC(=S)NCC(C)C)cc1	.	.	.	.
Cc1cccc(NC(=O)c2cccc(S(=O)(=O)N(C)c3ccccc3)c2)n1	/	/	.	/
COC(=O)Nc1sc2c(c1C(N)=O)CCC(C)C2 (stereo not given)	.	48.5	.	.
Cc1ccc(C)c2[nH]c(=O)c(CN(Cc3ccc4c(c3)OCO4)Cc3nnnn3Cc3ccco3)cc12	.	32.2	.	.
Cc1cc(C)nc(SCNC(=O)c2ccccc2)n1	.	45.0	.	.
C=CCn1cc(/C=N/NC(=O)COc2cccc3cccnc23)c2ccccc21	9.3	.	.	.
CC(=C\c1ccccc1)/C=C1/SC(=S)N(C(C(=O)O)C(C)C)C1=O (stereo not given)	.	.	.	.
Fc1ccccc1NC(=S)NCc1ccccc1	.	.	.	.
Cc1c(C)c2cc(Cl)c(O)c(CN3CCN(C)CC3)c2oc1=O	.	.	.	6.2
O=c1c2ccccc2ncn1-c1cccc([N+](=O)[O-])c1	/	/	20	/
c1ccc(COc2cccc(CNCc3ccccn3)c2)cc1	8.2	.	.	.
O=C(Nc1nc2ccccc2[nH]1)c1ccc(F)cc1	.	.	.	.
SMILES	VIM-2 inh	PfM18AAP inh	sPLA2-III inh	IMP-1 inh
CC1CN(S(=O)(=O)c2cccc(C(=O)NCc3ccco3)c2)CC(C)O1 (stereo not given)	/	/	.	/
COc1ccc(CCNC(=O)c2cc3c(=O)n4cccc(C)c4nc3n(CCCN3CCOCC3)c2=N)cc1	7.8	.	.	.
COC(=O)C1CN(Cc2cn(CCOC(C)=O)nn2)CCS(=O)(=O)N1Cc1ccccc1 (stereo not given)	/	/	.	/
CCc1c(C)nc(SCC(=O)Nc2nc(-c3ccc(OC)cc3)cs2)[nH]c1=O	.	.	.	.
NC(=O)[C@@H]1CCCN1C(=O)[C@@H](Cc1ccccc1)NC(=O)[C@H]1O[C@@H](n2ccc(N)nc2=O)[C@H](O)[C@@H]1O	/	/	.	/
CCN(CC)CCCNC(=S)Nc1ccc(Br)cc1	.	.	.	.
CCCCS(=O)(=O)N1CCCC(C(=O)Oc2ccc(Cl)cc2)C1 (stereo not given)	.	.	.	6.0
Cc1ccc(C(=O)NNC(=S)NC(=O)c2ccccc2)cc1	/	/	35.2	/
COc1cc(N)c(Cc2nccc3cc(OC)c(OC)cc23)cc1OC	.	.	.	.
Cc1cccc(C(=O)Nc2nc3ncccn3c2-c2ccc(F)cc2)c1	/	/	.	/

High-throughput results: PubChem BioAssay, The Scripps Research Institute Molecular Screening Center
